Data published in ChEMBL document CHEMBL3414540, “Synthesis, crystal structure and effect of indeno[1,2-b]indole derivatives on prostate cancer in vitro. Potential effect against MMP-9” (Eur J Med Chem, 2015).
≈ marks a conversion by molar mass, not a printed value.

System: not listed separately
Experiment: (§1) Cytotoxicity against human PC3 cells after 72 hrs by XTT assay
Assay type: functional, cell-based
Settings: PC-3, 72 h
How it was run: (§2)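 Compounds in DMSO (5-100 µg/ml, final DMSO <0.2%) were added for 72 h. XTT was then added (4 h, 37°C) and formazan read at 492 nm. IC50 is the 50% viability drop versus vehicle. Three experiments, five wells each, mean ± SEM.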
For `COc1ccc(N2C3=C(C(=O)CCC3)[C@]3(O)C(=O)c4ccccc4[C@]23O)c(OC)c1` (racemic), the IC50 was over 100 µg/mL.
Compound `COc1ccc(N2C3=C(C(=O)CC(C)(C)C3)[C@]3(O)C(=O)c4ccccc4[C@]23O)c(OC)c1` (racemic) has an IC50 of over 100 µg/mL.
Compound `COc1ccc(N2C3=C(C(=O)CC(C)(C)C3)[C@]3(O)C(=O)c4ccccc4[C@]23O)cc1` (racemic) has an IC50 of over 100 µg/mL.
`COc1ccc(N2C3=C(C(=O)CCC3)[C@]3(O)C(=O)c4ccccc4[C@]23O)cc1` (racemic) showed an IC50 of over 100 µg/mL.
With `O=C1CCCC2=C1[C@]1(O)C(=O)c3ccccc3[C@]1(O)N2c1ccc(Cl)c(Cl)c1` (racemic) the IC50 was 47.8 µg/mL (≈ 115 µM).
In the case of `Cc1ccc(C)c(N2C3=C(C(=O)CC(C)(C)C3)[C@]3(O)C(=O)c4ccccc4[C@]23O)c1` (racemic), the IC50 is reported as over 100 µg/mL.
With `COc1ccc(OC)c(N2C3=C(C(=O)CCC3)[C@]3(O)C(=O)c4ccccc4[C@]23O)c1` the IC50 was over 100 µg/mL.
In the case of `COc1ccc(OC)c(N2C3=C(C(=O)CC(C)(C)C3)[C@]3(O)C(=O)c4ccccc4[C@]23O)c1` (racemic), the IC50 is reported as over 100 µg/mL.
`Cc1cc(C)cc(N2C3=C(C(=O)CC(C)(C)C3)[C@]3(O)C(=O)c4ccccc4[C@]23O)c1` (racemic) gave an IC50 of over 100 µg/mL.

System: PC-3
Experiment: as §1
Assay type: functional, cell-based
Settings: not given
How it was run: as §2
With `O=C1CCCC2=C1[C@]1(O)C(=O)c3ccccc3[C@]1(O)N2c1ccc(Cl)c(Cl)c1` (racemic) the inhibition was “Dose-dependent effect”.

System: LNCaP
Experiment: Cytotoxicity against human LNCAP cells after 72 hrs by XTT assay
Assay type: functional, cell-based
Settings: not given
How it was run: as §2
In the case of `COc1ccc(N2C3=C(C(=O)CCC3)[C@]3(O)C(=O)c4ccccc4[C@]23O)c(OC)c1` (racemic), the IC50 is reported as over 100 µg/mL.
Work on `COc1ccc(N2C3=C(C(=O)CC(C)(C)C3)[C@]3(O)C(=O)c4ccccc4[C@]23O)c(OC)c1` (racemic) yielded an IC50 of over 100 µg/mL.
With `COc1ccc(N2C3=C(C(=O)CC(C)(C)C3)[C@]3(O)C(=O)c4ccccc4[C@]23O)cc1` (racemic) the IC50 was over 100 µg/mL.
In the case of `COc1ccc(N2C3=C(C(=O)CCC3)[C@]3(O)C(=O)c4ccccc4[C@]23O)cc1` (racemic), the IC50 is reported as over 100 µg/mL.
For `O=C1CCCC2=C1[C@]1(O)C(=O)c3ccccc3[C@]1(O)N2c1ccc(Cl)c(Cl)c1` (racemic), the IC50 was 53.9 µg/mL (≈ 130 µM) and the inhibition was “Dose-dependent effect”.
`Cc1ccc(C)c(N2C3=C(C(=O)CC(C)(C)C3)[C@]3(O)C(=O)c4ccccc4[C@]23O)c1` (racemic) showed an IC50 of over 100 µg/mL.
With `COc1ccc(OC)c(N2C3=C(C(=O)CCC3)[C@]3(O)C(=O)c4ccccc4[C@]23O)c1` the IC50 was over 100 µg/mL.
`COc1ccc(OC)c(N2C3=C(C(=O)CC(C)(C)C3)[C@]3(O)C(=O)c4ccccc4[C@]23O)c1` (racemic) showed an IC50 of over 100 µg/mL.
`Cc1cc(C)cc(N2C3=C(C(=O)CC(C)(C)C3)[C@]3(O)C(=O)c4ccccc4[C@]23O)c1` (racemic) showed an IC50 of over 100 µg/mL.

System: not listed separately
Experiment: (§3) Cytotoxicity against rat MAT-LyLu cells after 72 hrs by XTT assay
Assay type: functional, cell-based
Settings: MAT-Ly-Lu
How it was run: as §2
In the case of `COc1ccc(N2C3=C(C(=O)CCC3)[C@]3(O)C(=O)c4ccccc4[C@]23O)c(OC)c1` (racemic), the IC50 is reported as over 100 µg/mL.
In the case of `COc1ccc(N2C3=C(C(=O)CC(C)(C)C3)[C@]3(O)C(=O)c4ccccc4[C@]23O)c(OC)c1` (racemic), the IC50 is reported as over 100 µg/mL.
`COc1ccc(N2C3=C(C(=O)CC(C)(C)C3)[C@]3(O)C(=O)c4ccccc4[C@]23O)cc1` (racemic) gave an IC50 of over 100 µg/mL.
`COc1ccc(N2C3=C(C(=O)CCC3)[C@]3(O)C(=O)c4ccccc4[C@]23O)cc1` (racemic) showed an IC50 of over 100 µg/mL.
`O=C1CCCC2=C1[C@]1(O)C(=O)c3ccccc3[C@]1(O)N2c1ccc(Cl)c(Cl)c1` (racemic) showed an IC50 of 75.2 µg/mL (≈ 181 µM).
Compound `Cc1ccc(C)c(N2C3=C(C(=O)CC(C)(C)C3)[C@]3(O)C(=O)c4ccccc4[C@]23O)c1` (racemic) has an IC50 of over 100 µg/mL.
With `COc1ccc(OC)c(N2C3=C(C(=O)CCC3)[C@]3(O)C(=O)c4ccccc4[C@]23O)c1` the IC50 was over 100 µg/mL.
In the case of `COc1ccc(OC)c(N2C3=C(C(=O)CC(C)(C)C3)[C@]3(O)C(=O)c4ccccc4[C@]23O)c1` (racemic), the IC50 is reported as over 100 µg/mL.
Compound `Cc1cc(C)cc(N2C3=C(C(=O)CC(C)(C)C3)[C@]3(O)C(=O)c4ccccc4[C@]23O)c1` (racemic) has an IC50 of over 100 µg/mL.

System: MAT-Ly-Lu
Experiment: as §3
Assay type: functional, cell-based
Settings: not given
How it was run: as §2
In the case of `O=C1CCCC2=C1[C@]1(O)C(=O)c3ccccc3[C@]1(O)N2c1ccc(Cl)c(Cl)c1` (racemic), the inhibition is reported as “Dose-dependent effect”.
